In ChEMBL document CHEMBL1122917, “Vinblastin-23-oyl amino acid derivatives: chemistry, physicochemical data, toxicity, and antitumor activities against P388 and L1210 leukemias” (J Med Chem, 1985) one finds Survivors and ILS data, which are given here for 2 compounds.

Holding throughout (format): functional
For assay [1], the system named is Mus musculus. The assay is described as follows: Number of survivors on 60th day at dose 80 mg/kg/day in 8 mice implanted with P388 leukemia cell line; 0/8.
Assay [2] has as its system Mus musculus. The assay is described as follows: Percent increase in life span at dose 80 mg/kg/day in 10 mice implanted with P388 leukemia cell line. The procedure, abridged: (§1)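 Female DBA2 mice inoculated iv on day 0 with 10^4 P388 cells; single iv treatment on day 1 with drug as sulfate salt in physiological saline. Survival followed; %ILS from all deaths and survivors as (T/C × 100) − 100, maximal MST 30 days; survivors counted on days 30 and 60. Most experiments confirmed three times.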

Assay [3] relates to Mus musculus. The assay is described as follows: Number of survivors on 60th day at dose 40 mg/kg/day in 10 mice implanted with P388 leukemia cell line; 0/10.
Assay [4] concerns Mus musculus. Description: Number of survivors on 30th day at dose 40 mg/kg/day in 10 mice implanted with P388 leukemia cell line; 0/10.
The subject of assay [5] is Mus musculus. The assay is described as follows: Number of survivors on 30th day at dose 80 mg/kg/day in 8 mice implanted with P388 leukemia cell line; 0/8.
The test system of assay [6] is Mus musculus. The assay is described as follows: Percent increase in life span at dose 60 mg/kg/day in 10 mice implanted with P388 leukemia cell line. In outline: as §1
Assay [7] concerns Mus musculus. The assay is described as follows: Number of survivors on 30th day at dose 60 mg/kg/day in 10 mice implanted with P388 leukemia cell line; 0/10.
For assay [8], the system named is Mus musculus. The assay is described as follows: Percent increase in life span at dose 40 mg/kg/day in 10 mice implanted with P388 leukemia cell line. The procedure, abridged: as §1
Assay [9] concerns Mus musculus. Description: Number of survivors on 60th day at dose 60 mg/kg/day in 10 mice implanted with P388 leukemia cell line; 0/10. In outline: as §1
In assay [10] the test system is Mus musculus. The assay is described as follows: Percent increase in life span at dose 5 mg/kg/day in 10 mice implanted with P388 leukemia cell line. The procedure, abridged:
as §1

For assay [11], the system named is Mus musculus. The assay is described as follows: Number of survivors on 60th day at dose 7.5 mg/kg/day in 10 mice implanted with P388 leukemia cell line; 0/10.
For assay [12], the system named is Mus musculus. The assay is described as follows: Percent increase in life span at dose 7.5 mg/kg/day in 10 mice implanted with P388 leukemia cell line.
Assay [13] deals with Mus musculus. The assay is described as follows: Percent increase in life span at dose 10 mg/kg/day in 10 mice implanted with P388 leukemia cell line. In outline:
as §1

In assay [14] the test system is Mus musculus. Description: Number of survivors on 30th day at dose 5 mg/kg/day in 10 mice implanted with P388 leukemia cell line; 0/10.
The test system of assay [15] is Mus musculus. Description: Number of survivors on 60th day at dose 5 mg/kg/day in 10 mice implanted with P388 leukemia cell line; 0/10.
In assay [16] the test system is Mus musculus. The assay is described as follows: Number of survivors on 30th day at dose 7.5 mg/kg/day in 10 mice implanted with P388 leukemia cell line; 0/10.
Assay [17] concerns Mus musculus. Description: Number of survivors on 30th day at dose 10 mg/kg/day in 10 mice implanted with P388 leukemia cell line; 0/10.
In assay [18] the test system is Mus musculus. Description: Number of survivors on 60th day at dose 10 mg/kg/day in 10 mice implanted with P388 leukemia cell line; 0/10.

Turning to `CCCCCCCCOC(=O)[C@H](CC(C)C)NC(=O)[C@@]1(O)[C@H](O)[C@]2(CC)C=CCN3CC[C@@]4(c5cc([C@@]6(C(=O)OC)C[C@H]7C[N@](CCc8c6[nH]c6ccccc86)C[C@](O)(CC)C7)c(OC)cc5N(C)[C@@]14C)[C@@H]32`, the Survivors in assay [1], in assay [3], in assay [4], in [5], in assay [7] and in assay [9] was 0 in each case. The ILS at 80 mg/kg/day in [2] came to 9.5%. For the same compound, in assay [6], the ILS at 60 mg/kg/day was found to be 7.8%. Further, in [8], the ILS at 40 mg/kg/day was -0.9%.
Take `CCOC(=O)[C@H](CO)NC(=O)[C@@]1(O)[C@H](O)[C@]2(CC)C=CCN3CC[C@@]4(c5cc([C@@]6(C(=O)OC)C[C@H]7C[N@](CCc8c6[nH]c6ccccc86)C[C@](O)(CC)C7)c(OC)cc5N(C)[C@@]14C)[C@@H]32`: the ILS at 5 mg/kg/day in [10] came out at 16%. Further, the Survivors in [11], in [14], in assay [15], in assay [16], in [17] and in assay [18] was 0 each time. The ILS at 7.5 mg/kg/day in assay [12] turned out to be 26%. Besides, in assay [13], the ILS at 10 mg/kg/day came to 32%.
